The list is not random: actives were taken first. Their share in the collection is about 5.8%.
KDM4C inh: blocks human GASC-1 (KDM4C) demethylase activity | Q9H3R0 | GST-KDM4C 2-372, H3K9me3 peptide, LANCE TR-FRET | inhibition, % at 12.5 µM | 96,000 compounds, 0.15% hits | AID 720574;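 active = mean replicate inhibition above about 25%, with at least 55% of replicates also reaching it, limit read from the data, passing the limit was not always enough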
Target sequence (Q9H3R0 2-372 limits assumed): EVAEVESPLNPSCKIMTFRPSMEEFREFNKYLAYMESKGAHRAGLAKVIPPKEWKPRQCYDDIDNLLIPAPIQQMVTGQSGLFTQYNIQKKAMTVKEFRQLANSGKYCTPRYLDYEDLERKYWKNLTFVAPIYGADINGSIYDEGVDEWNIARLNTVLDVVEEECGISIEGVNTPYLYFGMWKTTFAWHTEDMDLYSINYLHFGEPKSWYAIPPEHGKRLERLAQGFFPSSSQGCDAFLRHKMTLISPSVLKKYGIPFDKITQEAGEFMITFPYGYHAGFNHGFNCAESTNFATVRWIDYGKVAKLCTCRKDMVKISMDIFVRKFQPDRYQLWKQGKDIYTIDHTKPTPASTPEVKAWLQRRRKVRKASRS
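Test system – GST-tagged GASC-1 (JMJD2C) catalytic fragment, aa 2-372 · Medium – HEPES buffer, pH 7.5, plus ascorbate · Reagent – H3K9me3 peptide with Fe(II)/2OG · Compound – one test concentration per compound · Timing – 30 min reaction, 60 min detection, RT · Technique – TR-FRET with Eu antibody and ULight streptavidin, EDTA stop · Read-out basis – inhibition from TR-FRET ratio decrease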
IDH1 R132H inh: blocks human IDH1 R132H reductase activity; inhibition, % at 10 µM; AID 624101; diaphorase/resazurin fluorescence, 60 min; O75874; 70,000 compounds, 0.18% hits; in the data active = inhibition above about 34%;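 note: 0% = DMSO and 100% = no enzyme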
Tcruzi prolif: blocks T. cruzi growth in NIH3T3 culture | T. cruzi beta-gal in NIH3T3, GalScreen luminescence, 90 h | inhibition, % at 8.34 µM | 77,000 compounds, 5.9% hits;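 active = mean inhibition above about 93%, with at least 55% of replicates each passing it, limit read from the data, passing the limit was not always enough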
Pf Dd2 growth: P. falciparum Dd2 growth inhibition | SYBR Green, 72 h; hits give low values | AID 1159554 | activity change, % at 10 µM | 94,000 compounds, 2.3% hits; in the data active = activity change below about -80%
Numbers without * were called inactive; nt = not tested or not shown.

SMILES | KDM4C inh | IDH1 R132H inh | Tcruzi prolif | Pf Dd2 growth
CN(C)CC#Cc1cccc(-c2nc(C(=O)N[C@@H]3CCN(Cc4ccccc4)C3)cc3c2[C@H](CCO)N(S(=O)C(C)(C)C)C3)c1 (some centres not stated) | nt | nt | nt | -85*
N#C[C@H]1[C@@H](c2ccc(C#Cc3ccccc3F)cc2)[C@@H](CO)N1C(=O)C1CCCC1 | 4 | nt | nt | -89*
CCS(=O)(=O)N1CCC2(CC1)CN(C(=O)Nc1cccc(F)c1)[C@H](CO)c1c2c2ccc(OC)cc2n1C | -1 | nt | nt | -88*
C[C@H](CO)N1C[C@H](C)[C@@H](CN(C)Cc2ccccc2)Oc2ccc(NC(=O)Nc3ccc(F)cc3)cc2CC1=O | -1 | 1 | 76 | -88*
C[C@@H]1CN([C@@H](C)CO)C(=O)c2cccc(NC(=O)c3nc4ccccc4s3)c2O[C@@H]1CN(C)Cc1ccc(C(=O)Nc2ccccc2N)cc1 | 0 | nt | 93 | -91*
N#Cc1cccc(-c2ccc([C@@H]3[C@@H](CO)N4CCCCN(Cc5ccccc5F)C[C@H]34)cc2)c1 | 1 | nt | 58 | -28
COc1ccc(NC(=O)Nc2cccc3c2O[C@H](CN(C)Cc2ccc(-c4ccccc4)cc2)[C@@H](C)CN([C@@H](C)CO)C3=O)cc1 | 2 | 0 | nt | -86*
C[C@@H]1CN([C@H](C)CO)S(=O)(=O)c2ccc(C#CC3CCCCC3)cc2O[C@@H]1CN(C)C | -1 | 0 | 51 | -81*
COc1ccccc1C#Cc1ccc([C@@H]2[C@H](C#N)N(C(=O)C3CC3)[C@H]2CO)cc1 | -1 | nt | 88 | -35
COc1ccc2c3c(n(C)c2c1)[C@H](CO)N(Cc1ccccc1)CC31CCN(S(=O)(=O)c2ccc(C)cc2)CC1 | 0 | nt | nt | -84*
C[C@@H]1CN([C@@H](C)CO)C(=O)c2cc(NC(=O)Nc3ccc(C(F)(F)F)cc3)ccc2O[C@@H]1CN(C)CC1CCCCC1 | -1 | 1 | 71 | -83*
C[C@H](CO)N1C[C@H](C)[C@@H](CN(C)S(=O)(=O)c2cccs2)Oc2ccc(NC(=O)Cc3ccccc3)cc2C1=O | 1 | nt | -79 | -28
C[C@H]1CN([C@@H](C)CO)C(=O)c2c(c3ccccc3n2C)-c2ccccc2CO[C@@H]1CN(C)C | 0 | -1 | 41 | -31
C[C@@H]1CN([C@H](C)CO)C(=O)c2cc(NC(=O)CCCCCC(=O)Nc3ccccc3N)ccc2O[C@@H]1CN(C)Cc1ccc(Oc2ccccc2)cc1 | 11 | nt | nt | -60
C[C@@H]1CN([C@@H](C)CO)C(=O)c2ccccc2-c2ccccc2CO[C@@H]1CN(C)Cc1cccc(C(F)(F)F)c1 | 0 | nt | nt | -82*
C[C@H]1CCCCO[C@H](CN(C)Cc2ccc(C(F)(F)F)cc2)[C@@H](C)CN([C@@H](C)CO)C(=O)c2cc(NC(=O)Nc3ccc(F)cc3)ccc2O1 | -1 | nt | 91 | -2
COc1ccc(S(=O)(=O)Nc2ccc3c(c2)CC(=O)N([C@H](C)CO)C[C@H](C)[C@@H](CN(C)C(=O)Nc2c(C)noc2C)O3)cc1 | 1 | -12 | 1 | 14
COc1ccccc1NC(=O)N[C@@H]1C=C[C@H](CC(=O)N[C@H](C)c2ccccc2)O[C@H]1CO | 2 | 0 | -29 | 21
COc1ccc(NC(=O)N(C)C[C@H]2Oc3cc(C#CCC(C)C)ccc3S(=O)(=O)N([C@H](C)CO)C[C@H]2C)cc1 | 2 | 0 | 6 | -88*
COc1ccc(S(=O)(=O)N(C)C[C@@H]2OCCCC[C@H](C)Oc3ccc(NC(=O)Cc4ccccc4)cc3C(=O)N([C@H](C)CO)C[C@H]2C)cc1 | -5 | 0 | 98 | -84*
C[C@H](CO)N1C[C@H](C)[C@H](CN(C)S(=O)(=O)c2ccc(F)cc2)OCc2ccccc2-c2c(n(C)c3ccccc23)C1=O | -1 | -2 | 84 | -87*
Cc1ccc(S(=O)(=O)N(C)C[C@H]2OCc3ccccc3-c3c(n(C)c4ccccc34)C(=O)N([C@@H](C)CO)C[C@@H]2C)cc1 | -4 | nt | 55 | -92*
C[C@@H]1CCCCO[C@H](CN(C)C(=O)Nc2ccccc2)[C@H](C)CN([C@@H](C)CO)C(=O)c2cc(NS(=O)(=O)c3ccccc3)ccc2O1 | -1 | nt | nt | -84*
N#C[C@@H]1[C@@H](c2ccccc2)[C@H](CO)N1C(=O)CN1CCOCC1 | -1 | nt | 64 | 23
CCCNC(=O)Nc1ccc2c(c1)OC[C@H](C)N(CCC)C[C@H](C)[C@H](OC)CN(C)C2=O | 1 | 0 | 20 | 2
COc1ccc(S(=O)(=O)N(C)C[C@@H]2OCCCC[C@H](C)Oc3ccc(NC(=O)Nc4ccc5c(c4)OCO5)cc3C(=O)N([C@H](C)CO)C[C@H]2C)cc1 | 17 | 2 | 40 | -82*
COc1ccccc1C#Cc1ccc([C@@H]2[C@H](C#N)N(C(=O)C3CCCC3)[C@H]2CO)cc1 | -5 | nt | nt | -79

From PubChem
